Test results published in PubChem BioAssay.
Records with an inconclusive call do not appear.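 The calls were made as follows, unless noted: active = viability increase at or above a cutoff of the median across tested compounds plus 3 SD (cut at about 8.5% in these data, passing the limit was not always enough); inconclusive = some gains above the cutoff, reason not given; inactive = the rest.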

Assays:
[1] = S. cerevisiae growth inhibition in permissive medium (OD615), pilot counter-assay for S. cerevisiae lifespan shortening project, permissive growth control (AID 705;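 active = growth inhibition above 25% in both replicates, a cutoff set 3 SD above the mean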); details: OD615, 24 h, at 10 µM, hits give high values
In short: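 System: engineered DeaD yeast; Medium: permissive raffinose/galactose medium; Compound dosing: 10 µM single dose, 0.25% DMSO; Incubation: 4 h cell pre-growth, 24 h exposure at 30 °C; Technique: OD at 615 nm; Evaluation: growth inhibition from lowered OD615 after 24 h.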

[2] = S. cerevisiae growth inhibition in restrictive medium, OD615, pilot screen, restrictive growth control, yeast lifespan reduction project (AID 706;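 active = growth inhibition above a set limit, 3 SD over mean compound inhibition, in both replicates, cut at about 43% in these data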;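 also: modified DeaD lifespan yeast strain shifted to restrictive glucose medium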); details: OD615, 48 h, at 10 µM, hits give high values
In short: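 Material: modified S. cerevisiae; buffer or medium: CSMM-D glucose medium; doses: one concentration, 10 µM final, 0.25% DMSO; incubation: 48 h compound exposure at 30 °C; detection: optical density at 615 nm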

[3] = doxorubicin toxicity protection in MRP-1 cells – H69AR cells, CellTiter-Glo, duplicate, MRP-1 activator project, pilot screen (AID 807); details: H69AR viability with doxorubicin, CellTiter-Glo luminescence; at 10 µM; hits give high values;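 also: compound pretreatment 18-22 h then 72 h combined with doxorubicin; 0% = doxorubicin alone and 100% = vehicle without doxorubicin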
[4] = viability of HCT116 without oncogenic beta-catenin – human colon tumor cells, pilot screen (AID 823;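 active = cell viability at or below a set limit in both duplicate runs, the limit being the all-compound median minus 4 SD, cut at about 23% in these data, passing the limit was not always enough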;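 also: 0% = wells killed by 20 µM Hyamine and 100% = untreated DMSO cell wells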); details: HCT116 beta-catenin knockout viability, CellTiter-Glo, 60 h; at 10 µM; hits give low values
[5] = viability of PTEN-null HCT116 cells – cell-based, HCT116 clonal line, CellTiter-Glo, pilot screen (AID 824;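 active = viability at or below 27.92% in each of two runs, the all-compound median minus 4 SD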;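 also: 0% = 20 µM Hyamine control and 100% = vehicle cell control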); details: HCT116 PTEN-deleted viability, 60 h, at 10 µM, hits give low values
[6] = RAM pathway blockade in budding yeast – dse1pr::URA3 reporter, 5-FOA selection, pilot screen (AID 869;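 active = inhibition over a set limit, the all-compound mean plus 3 SD, in both replicate runs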;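 also: 0% = DMSO wells with no growth and 100% = 10 µM 1-NA-PP1 with full growth; RAM network block rescues cells from 5-FOA so hits raise OD615 growth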); details: S. cerevisiae dse1pr::URA3 5-FOA growth, OD615, 2 d; at 10 µM; hits give high values; strain carries analog-sensitive mutant Cbk1 kinase
[7] = RAM signaling pathway blockade in yeast – S. cerevisiae, Pdr1DBD-CYC8 efflux-inhibited sensitized strain, primary screen (AID 1298;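 active = RAM network inhibition above 8.4% in each of two replicates, 3 SD over the compound average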;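 also: 0% = DMSO untreated cells without growth and 100% = 10 µM 1-NA-PP1 full growth; higher means more yeast growth rescued from 5-FOA killing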); details: S. cerevisiae cbk1-as DSE1-URA3 strain, 5-FOA growth OD615, 2 d; at 50 µM; hits give high values

Cc1ccnc(SCCn2c(N(C)Cc3ccccc3)nc3c2c(=O)n(C)c(=O)n3C)n1
inactive: growth inhibition [1] -15.3% | growth inhibition [2] -13% | viability increase [3] -0.84% | viability [4] 93.3% | viability [5] 88.7% | inhibition [6] -0.475% | RAM network inhibition [7] 5.55%

COc1ccc(CC(NC(=O)c2ccccc2)C(=O)NCC(=O)O)cc1 (configuration not stated)
inactive: growth inhibition [1] -3.04% | growth inhibition [2] -2.91% | viability increase [3] -0.14% | viability [4] 95.2% | viability [5] 101% | inhibition [6] 1.44% | RAM network inhibition [7] -0.37%

c1nnc2c3c4c(sc3ncn12)CCC4
inactive: growth inhibition [1] -1.74% | growth inhibition [2] 15.2% | viability increase [3] -3.97% | viability [4] 96.6% | viability [5] 107% | inhibition [6] 1.25% | RAM network inhibition [7] 6.33%

CCCC(=N)C1=C(O)CC(CC(C)SCC)CC1=O (configuration not stated)
inactive: growth inhibition [1] -5.42% | growth inhibition [2] 5.29% | viability increase [3] -1.06% | viability [4] 97.5% | viability [5] 103% | inhibition [6] 0.49% | RAM network inhibition [7] -1.1%

Nc1c(NCc2ccccc2F)c(=O)[nH]c(=O)n1Cc1ccccc1
inactive: growth inhibition [1] 0.38% | growth inhibition [2] -8.14% | viability increase [3] -1.53% | viability [4] 106% | viability [5] 100% | inhibition [6] 0.67% | RAM network inhibition [7] 1%

Brc1ccccc1Cn1c(-c2cncs2)nc2ccccc21
inactive: growth inhibition [1] -8.58% | growth inhibition [2] 25.2% | viability increase [3] -3.44% | viability [4] 79.2% | viability [5] 73.9% | inhibition [6] 0.68% | RAM network inhibition [7] 3.2%

COc1ccc(C(=O)NCc2cn3ccsc3n2)cc1OC
inactive: growth inhibition [1] -9.73% | growth inhibition [2] -1.42% | viability increase [3] -1.54% | viability [4] 105% | viability [5] 94.6% | inhibition [6] 2.29% | RAM network inhibition [7] 2.63%

CC1(C)CC(=O)N(CC(=O)N2CCN(c3ncccn3)CC2)c2ccccc2S1(=O)=O
inactive: growth inhibition [1] -6.82% | growth inhibition [2] -9.5% | viability increase [3] 0.27% | viability [4] 102% | viability [5] 91.8% | inhibition [6] 0.48% | RAM network inhibition [7] -0.32%

CC1CCCN(C(=O)C2CCN(S(=O)(=O)c3cccc4cccnc34)CC2)C1 (configuration not stated)
inactive: growth inhibition [1] 1.07% | growth inhibition [2] 3.5% | viability increase [3] -3.54% | viability [4] 89.6% | viability [5] 85.6% | inhibition [6] 1.04% | RAM network inhibition [7] 5.46%

COc1cccc(-c2nc(CS(=O)CC(=O)NCc3ccccc3Cl)c(C)o2)c1 (configuration not stated)
inactive: growth inhibition [1] -0.545% | growth inhibition [2] 5.44% | viability increase [3] -3.78% | viability [4] 92.4% | viability [5] 91.9% | inhibition [6] 0.79% | RAM network inhibition [7] 10%

CCn1c(C2CC(=O)N(Cc3ccccc3)C2)nc2ccccc21 (configuration not stated)
inactive: growth inhibition [1] 7.85% | growth inhibition [2] 7.52% | viability increase [3] -2.06% | viability [4] 102% | viability [5] 91.3% | inhibition [6] -0.3% | RAM network inhibition [7] 4.25%

CC(Oc1ccccc1)C(=O)OCC(=O)NC(=O)NCc1ccco1 (configuration not stated)
inactive: growth inhibition [1] -5% | growth inhibition [2] -0.75% | viability increase [3] -1.78% | viability [4] 97.9% | viability [5] 97.2% | inhibition [6] 3.58% | RAM network inhibition [7] 2.68%

CCc1nccn1S(=O)(=O)c1ccc2ccccc2c1
inactive: growth inhibition [1] 0.77% | growth inhibition [2] -2.31% | viability increase [3] -1.22% | viability [4] 102% | viability [5] 103% | inhibition [6] 0.7% | RAM network inhibition [7] 3.49%

COc1cc(NC(=O)C2CCC(CNc3c(N4CCCCC4)c(=O)c3=O)CC2)cc(OC)c1 (configuration not stated)
inactive: growth inhibition [1] 0.52% | growth inhibition [2] -2.35% | viability increase [3] -0.71% | viability [4] 95.2% | viability [5] 95.9% | inhibition [6] 1.79% | RAM network inhibition [7] 5.55%

O=C(CCc1nc2ccccc2[nH]1)NCc1ccc2c(c1)OCO2
inactive: growth inhibition [1] -8.32% | growth inhibition [2] -4.06% | viability increase [3] -2.13% | viability [4] 97.8% | viability [5] 91.7% | inhibition [6] 2.1% | RAM network inhibition [7] 1.84%

O=C(Nc1nnc(-c2ccc3c(c2)CCCC3)o1)C1CCCCC1
inactive: growth inhibition [1] -16.5% | growth inhibition [2] -4.87% | viability increase [3] -2.6% | viability [4] 64.5% | viability [5] 62% | inhibition [6] 3.24% | RAM network inhibition [7] 4.48%

O=C(CN1C(=O)c2ccccc2S1(=O)=O)NC1CC2CCC1C2 (configuration not stated)
inactive: growth inhibition [1] 0.325% | growth inhibition [2] -9.88% | viability increase [3] -1.68% | viability [4] 98.6% | viability [5] 89.9% | inhibition [6] 1.11% | RAM network inhibition [7] -0.63%

CCOC(=O)c1cc2c(n(-c3ccc(C)cc3)c1=O)CCCC2=O
inactive: growth inhibition [1] -9.02% | growth inhibition [2] -16.6% | viability increase [3] -3.28% | viability [4] 99.3% | viability [5] 94.8% | inhibition [6] 0.59% | RAM network inhibition [7] 2.29%

O=C(NCc1ccccn1)c1cc2ccccn2n1
inactive: growth inhibition [1] -2.5% | growth inhibition [2] 0.82% | viability increase [3] -0.01% | viability [4] 104% | viability [5] 102% | inhibition [6] 0.245% | RAM network inhibition [7] 3.25%

NC(=O)C1CCN(C(=O)c2cc3ccccn3n2)CC1
inactive: growth inhibition [1] 0.24% | growth inhibition [2] -0.18% | viability increase [3] -0.34% | viability [4] 103% | viability [5] 98.2% | inhibition [6] 0.505% | RAM network inhibition [7] 1.35%

CCn1cc(C(=O)N2CCN(Cc3ccc4c(c3)OCO4)CC2)c2cc(OC)c(OC)cc2c1=O
inactive: growth inhibition [1] -9.86% | growth inhibition [2] -27.3% | viability increase [3] -5.64% | viability [4] 96.1% | viability [5] 85.9% | inhibition [6] 0.125% | RAM network inhibition [7] 2.76%

c1ccc(-n2cnnc2SCc2cn3ccccc3n2)cc1
inactive: growth inhibition [1] 5.34% | growth inhibition [2] 20.6% | viability increase [3] -4.4% | viability [4] 101% | viability [5] 95.6% | inhibition [6] 1.19% | RAM network inhibition [7] 7.66%

CCOC(=O)CC1C(=O)NCCN1Cc1cccc(C(F)(F)F)c1 (configuration not stated)
inactive: growth inhibition [1] -4.03% | growth inhibition [2] -3.95% | viability increase [3] -1.61% | viability [4] 97.4% | viability [5] 86% | inhibition [6] 1.66% | RAM network inhibition [7] -0.14%

CC(C)c1ccc2c(c1)C(=O)NC(C)(C)C2
inactive: growth inhibition [1] -8.81% | growth inhibition [2] -11.3% | viability increase [3] -2.07% | viability [4] 116% | viability [5] 97.8% | inhibition [6] 1.88% | RAM network inhibition [7] 4.27%

CCCN1C(=O)c2cc(C(=O)NCc3cccs3)ccc2C1O (configuration not stated)
inactive: growth inhibition [1] -5.98% | growth inhibition [2] -16.4% | viability increase [3] -0.99% | viability [4] 107% | viability [5] 96.7% | inhibition [6] 1.94% | RAM network inhibition [7] -0.69%

CCOC12NC(=O)CC(=O)N1C(c1ccccc1)=CS2 (configuration not stated)
inactive: growth inhibition [1] -16% | growth inhibition [2] -6.23% | viability increase [3] 2.97% | viability [4] 100% | viability [5] 104% | inhibition [6] 1.85% | RAM network inhibition [7] 6.38%

O=S(=O)(NCCN1CCCC1)c1cccc2cccnc12
inactive: growth inhibition [1] -4.34% | growth inhibition [2] 14.2% | viability increase [3] -2.62% | viability [4] 99.8% | viability [5] 92.9% | inhibition [6] 0.34% | RAM network inhibition [7] 5.38%

O=C(CSc1nccn1-c1ccc(Cl)cc1)NCc1ccc2c(c1)OCO2
inactive: growth inhibition [1] -14.6% | growth inhibition [2] -8.19% | viability increase [3] -0.8% | viability [4] 96.3% | viability [5] 89.5% | inhibition [6] 1.3% | RAM network inhibition [7] 2.26%

COc1cc2[nH]c(=O)n(CCC(=O)NCc3cccnc3)c(=O)c2cc1OC
inactive: growth inhibition [1] -19.1% | growth inhibition [2] -23.9% | viability increase [3] -1.46% | viability [4] 98.7% | viability [5] 95.8% | inhibition [6] 2.92% | RAM network inhibition [7] 2.26%

CCN(CC)c1ccc(NC(=O)C2CC3CCC2C3)cc1 (configuration not stated)
inactive: growth inhibition [1] -9.15% | growth inhibition [2] -4.45% | viability increase [3] 1.44% | viability [4] 69.6% | viability [5] 80.6% | inhibition [6] 1.14% | RAM network inhibition [7] 6.6%

Cc1nn(C)c(C)c1NS(=O)(=O)c1ccccc1
inactive: growth inhibition [1] -9.1% | growth inhibition [2] -6.73% | viability increase [3] -0.34% | viability [4] 98% | viability [5] 88.4% | inhibition [6] 0.545% | RAM network inhibition [7] 6.15%

O=C(O)C1CCCN1S(=O)(=O)c1ccc(Cl)c(Cl)c1 (configuration not stated)
inactive: growth inhibition [1] -5.33% | growth inhibition [2] -3.77% | viability increase [3] -1.74% | viability [4] 98.6% | viability [5] 106% | inhibition [6] -0.11% | RAM network inhibition [7] 1.89%

COc1ccccc1NC(=O)CSc1nc2sc(C)c(C)c2c(=O)n1Cc1ccco1
inactive: growth inhibition [1] 9.68% | growth inhibition [2] 9.95% | viability increase [3] -3.07% | viability [4] 91% | viability [5] 92% | inhibition [6] 2.17% | RAM network inhibition [7] 3.57%

CCOC(=O)N1CCN(C(=O)C2CCN(Cc3nc(-c4ccccc4C)oc3C)CC2)CC1
inactive: growth inhibition [1] -13.5% | growth inhibition [2] -31.5% | viability increase [3] -1.65% | viability [4] 85.3% | viability [5] 88% | inhibition [6] 0.75% | RAM network inhibition [7] 1.63%

Cc1cc(NC(=O)COn2nnc3ccc(Cl)cc32)no1
inactive: growth inhibition [1] -6.7% | growth inhibition [2] 1.51% | viability increase [3] 1.22% | viability [4] 94.3% | viability [5] 91.2% | inhibition [6] 0.535% | RAM network inhibition [7] 2.19%

CCCCCn1c(CN2CC(C)OC(C)C2)nc2c1c(=O)n(C)c(=O)n2C (configuration not stated)
inactive: growth inhibition [1] -9.73% | growth inhibition [2] 0.38% | viability increase [3] -1.22% | viability [4] 95.3% | viability [5] 86.6% | inhibition [6] 1.86% | RAM network inhibition [7] 1.97%
